# Assay results as given in ChEMBL document CHEMBL3120083, “Discovery of N-[4-[6-tert-butyl-5-methoxy-8-(6-methoxy-2-oxo-1H-pyridin-3-yl)-3-quinolyl]phenyl]methanesulfonamide (RG7109), a potent inhibitor of the hepatitis C virus NS5B polymerase” (J Med Chem, 2014).
# Key:
# Hepatitis C virus [1] = assay: Antiviral activity against Hepatitis C virus genotype 1b Con1 expressing NS5B assessed as inhibition of viral replication after 4 days by luciferase reporter gene assay; type: functional, organism-based, Hepacivirus hominis; settings: isolate Con1, 96 h
# [2] = AUC (0 to infinity) in Beagle dog at 3 mg/kg, po of compound as aqueous suspension; type: ADME, organism-based, Canis lupus familiaris; design: time infinity, dose 3 mg/kg, route oral; settings: plasma
# Hepatitis C virus [3] = assay: Antiviral activity against Hepatitis C virus genotype 1a H77 infected in human 2209-23 cells after 72 hrs by luciferase reporter gene assay; type: functional, organism-based, Hepacivirus hominis; settings: genotype 1a H77, 2209-23, 72 h
# Hepatitis C virus [4] = assay: Antiviral activity against Hepatitis C virus genotype 1a clinical isolate RO-28 expressing NS5B assessed as inhibition of viral replication after 4 days by luciferase reporter gene assay; type: functional, organism-based, Hepacivirus hominis; settings: genotype 1a clinical isolate RO-28, 96 h
# [5] = Volume of distribution at steady state in Wistar/Han rat at 3 mg/kg, iv; type: ADME, organism-based; design: dose 3 mg/kg, route intravenous; settings: in vivo, read-out: Vdss
# How it was run: (§1)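 Single intravenous bolus via tail vein or jugular cannula of dual-cannulated animals, vehicle 2% dimethyl acetamide/20% PEG400/23.4% HPBCD. EDTA blood typically taken at 0.08, 0.25, 0.5, 1, 2, 4, 6, 8 and 24 h from the remaining cannulas. Plasma drug measured by LC/MS/MS following acetonitrile protein precipitation.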
# Hepatitis C virus [6] = assay: Antiviral activity against Hepatitis C virus genotype 1a clinical isolate RO-34 expressing NS5B assessed as inhibition of viral replication after 4 days by luciferase reporter gene assay; type: functional, organism-based, Hepacivirus hominis; settings: genotype 1a clinical isolate RO-34, 96 h
# Hepatitis C virus [7] = assay: Antiviral activity against Hepatitis C virus genotype 1a H77 infected in human 2209-23 cells after 72 hrs by luciferase reporter gene assay in presence of 40% human serum; type: functional, organism-based, Hepacivirus hominis; settings: genotype 1a H77, 2209-23, 72 h
# Hepatitis C virus [8] = assay: Antiviral activity against Hepatitis C virus genotype 1b clinical isolate RO-7 expressing NS5B assessed as inhibition of viral replication after 4 days by luciferase reporter gene assay; type: functional, organism-based, Hepacivirus hominis; settings: genotype 1b clinical isolate RO-7, 96 h
# Hepatitis C virus [9] = assay: Antiviral activity against Hepatitis C virus genotype 1a clinical isolate RO-33 expressing NS5B assessed as inhibition of viral replication after 4 days by luciferase reporter gene assay; type: functional, organism-based, Hepacivirus hominis; settings: genotype 1a clinical isolate RO-33, 96 h
# [10] = Drug uptake in Wistar/Han rat at 30 mg/kg, po of compound as aqueous suspension measured at 8 hrs; type: ADME, organism-based; design: dose 30 mg/kg, route oral; settings: in vivo, read-out: Drug uptake
# [11] = AUC (0 to infinity) in Wistar/Han rat at 30 mg/kg, po of compound as aqueous suspension; type: ADME, organism-based; design: time infinity, dose 30 mg/kg, route oral; settings: plasma
# Hepatitis C virus [12] = assay: Ratio of EC50 for Hepatitis C virus genotype 1b Con1 in presence of human serum to EC50 for Hepatitis C virus genotype 1b Con1; type: functional, Hepacivirus hominis, isolate Con1
# Hepatitis C virus [13] = assay: Antiviral activity against Hepatitis C virus genotype 1a clinical isolate RO-18 expressing NS5B assessed as inhibition of viral replication after 4 days by luciferase reporter gene assay; type: functional, organism-based, Hepacivirus hominis; settings: genotype 1a clinical isolate RO-18, 96 h
# Hepatitis C virus [14] = assay: Antiviral activity against Hepatitis C virus genotype 1a H77 expressing NS5B assessed as inhibition of viral replication after 4 days by luciferase reporter gene assay; type: functional, organism-based, Hepacivirus hominis; settings: genotype 1a H77, 96 h
# [15] = Half life in Beagle dog at 1 mg/kg, iv; type: ADME, organism-based, Canis lupus familiaris; design: dose 1 mg/kg, route intravenous; settings: in vivo; how it was run: as §1
# Hepatitis C virus [16] = assay: Ratio of EC50 for Hepatitis C virus genotype 1a H77 in presence of human serum to EC50 for Hepatitis C virus genotype 1a H77; type: functional, Hepacivirus hominis
# Hepatitis C virus [17] = assay: Antiviral activity against Hepatitis C virus genotype 1b clinical isolate RO-9 expressing NS5B assessed as inhibition of viral replication after 4 days by luciferase reporter gene assay; type: functional, organism-based, Hepacivirus hominis; settings: genotype 1b clinical isolate RO-9, 96 h
# [18] = Volume of distribution at steady state in Beagle dog at 1 mg/kg, iv; type: ADME, organism-based, Canis lupus familiaris; design: dose 1 mg/kg, route intravenous; settings: in vivo, read-out: Vdss; how it was run: as §1
# [19] = Clearance in Wistar/Han rat at 3 mg/kg, iv; type: ADME, organism-based; design: dose 3 mg/kg, route intravenous; settings: in vivo; how it was run: as §1
# Hepatitis C virus [20] = assay: Antiviral activity against Hepatitis C virus genotype 1b clinical isolate RO-1 expressing NS5B assessed as inhibition of viral replication after 4 days by luciferase reporter gene assay; type: functional, organism-based, Hepacivirus hominis; settings: genotype 1b clinical isolate RO-1, 96 h
# [21] = Cmax in Wistar/Han rat at 30 mg/kg, po of compound as aqueous suspension; type: ADME, organism-based; design: dose 30 mg/kg, route oral; settings: in vivo
# Hepatitis C virus [22] = assay: Antiviral activity against Hepatitis C virus genotype 1a clinical isolate RO-24 expressing NS5B assessed as inhibition of viral replication after 4 days by luciferase reporter gene assay; type: functional, organism-based, Hepacivirus hominis; settings: genotype 1a clinical isolate RO-24, 96 h
# Hepatitis C virus [23] = assay: Antiviral activity against Hepatitis C virus genotype 1b clinical isolate RO-3 expressing NS5B assessed as inhibition of viral replication after 4 days by luciferase reporter gene assay; type: functional, organism-based, Hepacivirus hominis; settings: genotype 1b clinical isolate RO-3, 96 h
# Hepatitis C virus [24] = assay: Antiviral activity against Hepatitis C virus genotype 1b clinical isolate RO-10 expressing NS5B assessed as inhibition of viral replication after 4 days by luciferase reporter gene assay; type: functional, organism-based, Hepacivirus hominis; settings: genotype 1b clinical isolate RO-10, 96 h
# Hepatitis C virus [25] = assay: Antiviral activity against Hepatitis C virus genotype 1b Con1 infected in human 2209-23 cells after 72 hrs by luciferase reporter gene assay in presence of 40% human serum; type: functional, organism-based, Hepacivirus hominis; settings: isolate Con1, 2209-23, 72 h
# Hepatitis C virus [26] = assay: Antiviral activity against Hepatitis C virus genotype 1b clinical isolate RO-4 expressing NS5B assessed as inhibition of viral replication after 4 days by luciferase reporter gene assay; type: functional, organism-based, Hepacivirus hominis; settings: genotype 1b clinical isolate RO-4, 96 h
# [27] = Oral bioavailability in Wistar/Han rat at 30 mg/kg of compound as aqueous suspension; type: ADME, organism-based; settings: in vivo
# [28] = Ratio of EC50 for Hepatitis C virus genotype 1a H77 to EC50 for Hepatitis C virus genotype 1b Con1; type: functional
# [29] = Thermodynamic solubility of the compound; type: physicochemical; settings: read-out: Therm_solubility
# Hepatitis C virus [30] = assay: Antiviral activity against Hepatitis C virus genotype 1a clinical isolate RO-38 expressing NS5B assessed as inhibition of viral replication after 4 days by luciferase reporter gene assay; type: functional, organism-based, Hepacivirus hominis; settings: genotype 1a clinical isolate RO-38, 96 h
# [31] = Cmax in Beagle dog at 3 mg/kg, po of compound as aqueous suspension; type: ADME, organism-based, Canis lupus familiaris; design: dose 3 mg/kg, route oral; settings: in vivo
# Hepatitis C virus [32] = assay: Antiviral activity against Hepatitis C virus genotype 1b clinical isolate RO-2 expressing NS5B assessed as inhibition of viral replication after 4 days by luciferase reporter gene assay; type: functional, organism-based, Hepacivirus hominis; settings: genotype 1b clinical isolate RO-2, 96 h
# [33] = Clearance in Beagle dog at 1 mg/kg, iv; type: ADME, organism-based, Canis lupus familiaris; design: dose 1 mg/kg, route intravenous; settings: in vivo; how it was run: as §1
# [34] = Drug uptake in Beagle dog at 3 mg/kg, po of compound as aqueous suspension measured at 8 hrs; type: ADME, organism-based, Canis lupus familiaris; design: dose 3 mg/kg, route oral; settings: in vivo, read-out: Drug uptake
# Hepatitis C virus [35] = assay: Antiviral activity against Hepatitis C virus genotype 1a clinical isolate RO-41 expressing NS5B assessed as inhibition of viral replication after 4 days by luciferase reporter gene assay; type: functional, organism-based, Hepacivirus hominis; settings: genotype 1a clinical isolate RO-41, 96 h
# Hepatitis C virus [36] = assay: Antiviral activity against Hepatitis C virus genotype 1b clinical isolate RO-8 expressing NS5B assessed as inhibition of viral replication after 4 days by luciferase reporter gene assay; type: functional, organism-based, Hepacivirus hominis; settings: genotype 1b clinical isolate RO-8, 96 h
# Hepatitis C virus [37] = assay: Antiviral activity against Hepatitis C virus genotype 1a clinical isolate RO-35 expressing NS5B assessed as inhibition of viral replication after 4 days by luciferase reporter gene assay; type: functional, organism-based, Hepacivirus hominis; settings: genotype 1a clinical isolate RO-35, 96 h
# [38] = Oral bioavailability in Beagle dog at 3 mg/kg of compound as aqueous suspension; type: ADME, organism-based, Canis lupus familiaris; settings: in vivo
# Hepatitis C virus [39] = assay: Antiviral activity against Hepatitis C virus genotype 1b Con1 infected in human 2209-23 cells after 72 hrs by luciferase reporter gene assay; type: functional, organism-based, Hepacivirus hominis; settings: isolate Con1, 2209-23, 72 h
# How it was run: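 Stable GT-1b Con1 subgenomic replicon cell line expressing a renilla luciferase reporter, used as the readout of inhibition. EC50 from luciferase signal, n 2.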
# [40] = Half life in Wistar/Han rat at 3 mg/kg, iv; type: ADME, organism-based; design: dose 3 mg/kg, route intravenous; settings: in vivo; how it was run: as §1
smiles,measurement,setting,value
COc1ccc(-c2cc(C(C)(C)C)c(OC)c3cc(N4CC[C@H](CNS(C)(=O)=O)C4)cnc23)c(=O)[nH]1,EC50,Hepatitis C virus [1],1.2 nM
same,AUC(0-inf),[2],4200 ng·h/mL
same,EC50,Hepatitis C virus [3],17 nM
same,EC50,Hepatitis C virus [4],0.2 nM
same,Vd,[5],2.3 L/kg
same,EC50,Hepatitis C virus [6],0.4 nM
same,EC50,Hepatitis C virus [7],10 nM
same,EC90,Hepatitis C virus [7],61 nM
same,EC50,Hepatitis C virus [8],3.05 nM
same,EC50,Hepatitis C virus [9],0.7 nM
same,concentration at 8 h,[10],1790 ng/mL
same,AUC(0-inf),[11],37000 ng·h/mL
same,Ratio EC50,Hepatitis C virus [12],0.6
same,EC50,Hepatitis C virus [13],0.5 nM
same,EC50,Hepatitis C virus [14],0.65 nM
same,half-life,[15],5.1 h
same,Ratio EC50,Hepatitis C virus [16],0.6
same,EC50,Hepatitis C virus [17],3.5 nM
same,Vd,[18],1.5 L/kg
same,clearance,[19],13.8 mL/min/kg
same,EC50,Hepatitis C virus [20],0.3 nM
same,Cmax,[21],3800 ng/mL
same,EC50,Hepatitis C virus [22],2.5 nM
same,EC50,Hepatitis C virus [23],6.1 nM
same,EC50,Hepatitis C virus [24],1.67 nM
same,EC50,Hepatitis C virus [25],7.5 nM
same,EC90,Hepatitis C virus [25],44 nM
same,EC50,Hepatitis C virus [26],0.8 nM
same,bioavailability,[27],100%
same,Ratio EC50,[28],1.4
same,solubility thermodynamic,[29],39 µg/mL
same,EC50,Hepatitis C virus [30],9.5 nM
same,Cmax,[31],360 ng/mL
same,EC50,Hepatitis C virus [32],4 nM
same,clearance,[33],4.4 mL/min/kg
same,concentration at 8 h,[34],210 ng/mL
same,EC50,Hepatitis C virus [35],0.27 nM
same,EC50,Hepatitis C virus [36],0.33 nM
same,EC50,Hepatitis C virus [37],0.5 nM
same,bioavailability,[38],36%
same,EC50,Hepatitis C virus [39],12 nM
same,half-life,[40],5.6 h
